Laboratory results reported in ChEMBL document CHEMBL3808334, “Synthesis and in vitro evaluation of novel triazine analogues as anticancer agents and their interaction studies with bovine serum albumin” (Eur J Med Chem, 2016).

Key:
[1] = Growth inhibition of human LOXIMVI cells assessed as cell growth at 10^-8 M incubated for 48 hrs by sulforhodamine B assay; format: functional; conditions: LOX IMVI, read-out: Activity
HT-29 = assay: Growth inhibition of human HT-29 cells assessed as cell growth at 10^-8 M incubated for 48 hrs by sulforhodamine B assay; format: functional; conditions: HT-29, 48 h, read-out: Activity
NCI/ADR-RES = assay: Growth inhibition of human NCI/ADR-RES cells assessed as cell growth at 10 uM incubated for 48 hrs by sulforhodamine B assay; format: functional; conditions: read-out: Activity
[2] = Growth inhibition of human MOLT4 cells assessed as cell growth at 10^-6 M incubated for 48 hrs by sulforhodamine B assay; format: functional; conditions: MOLT-4, 48 h, read-out: Activity
[3] = Growth inhibition of human melanoma cells incubated for 48 hrs by sulforhodamine B assay; format: functional; conditions: Melanoma cell; for CC50: read-out: LC50 (the source's name)
[4] = Growth inhibition of human OVCAR8 cells assessed as cell growth at 10 uM incubated for 48 hrs by sulforhodamine B assay; format: functional; conditions: OVCAR-8, 48 h, read-out: Activity
SK-MEL-28 = assay: Growth inhibition of human SK-MEL-28 cells incubated for 48 hrs by sulforhodamine B assay; format: functional; conditions: SK-MEL-28, 48 h
How it was run: (§1)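 Cells were plated at 5,000–40,000 per well according to doubling time and preincubated 24 h at 37 °C in 5% CO2; time-zero plates were then TCA-fixed. Five concentrations (10-fold or ½-log dilutions, DMSO stock) were incubated 48 h. Cells were TCA-fixed, stained with 0.4% SRB and read at 515 nm. GI50 was taken where [(Ti−Tz)/(C−Tz)]×100 = 50.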

CCRF-CEM = assay: Growth inhibition of human CCRF-CEM cells assessed as cell growth at 10 uM incubated for 48 hrs by sulforhodamine B assay; format: functional; conditions: read-out: Activity
How it was run: (§2)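 One-dose screen at 10 µM final. Cells are plated at 5,000–40,000 per well according to doubling time and preincubated 24 h at 37 °C, 5% CO₂. Compound (DMSO stock diluted in medium with 50 µg/ml gentamicin) is then added for 48 h. Growth percent is read by sulforhodamine B staining, absorbance at 515 nm.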

[5] = Growth inhibition of human OVCAR4 cells assessed as cell growth at 10^-5 M incubated for 48 hrs by sulforhodamine B assay; format: functional; conditions: OVCAR-4, 48 h, read-out: Activity
[6] = Growth inhibition of human SF539 cells assessed as cell growth at 10^-7 M incubated for 48 hrs by sulforhodamine B assay; format: functional; conditions: SF-539, 48 h, read-out: Activity
[7] = Growth inhibition of human OVCAR4 cells assessed as cell growth at 10^-8 M incubated for 48 hrs by sulforhodamine B assay; format: functional; conditions: OVCAR-4, 48 h, read-out: Activity
[8] = Growth inhibition of human UO31 cells assessed as cell growth at 10^-4 M incubated for 48 hrs by sulforhodamine B assay; format: functional; conditions: UO-31, 48 h, read-out: Activity
[9] = Growth inhibition of human LOXIMVI cells assessed as cell growth at 10 uM incubated for 48 hrs by sulforhodamine B assay; format: functional; conditions: LOX IMVI, read-out: Activity
Albumin = Albumin (Bos taurus, UniProt P02769); assay: Binding affinity to bovine serum albumin assessed as binding constant in absorption spectra by Benesie-Hildebrand plot analysis; format: ADME; conditions: cattle, isolated protein
How it was run: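 BSA, 10 µM, in 0.1 M phosphate buffer pH 7.4, titrated with compound (0–20 µM per the figure; diluted from 10⁻³ mol L⁻¹ DMSO stocks). Run at 300 K in a 1 cm quartz cell. UV spectra taken 200–800 nm after 5 min equilibration; fluorescence excited at 280 nm, emission 351 nm, slit 10 nm. K is the intercept/slope ratio of a linear fit of 1/(A₀−A) or 1/(F₀−F) vs 1/[compound].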

SK-MEL-5 = assay: Growth inhibition of human SK-MEL-5 cells assessed as cell growth at 10^-5 M incubated for 48 hrs by sulforhodamine B assay; format: functional; conditions: SK-MEL-5, 48 h, read-out: Activity
[10] = Growth inhibition of human TK10 cells incubated for 48 hrs by sulforhodamine B assay; format: functional; conditions: TK-10, 48 h; how it was run: as §1
[11] = Growth inhibition of human SKOV3 cells incubated for 48 hrs by sulforhodamine B assay; format: functional; conditions: SK-OV-3, 48 h; how it was run: as §1
[12] = Growth inhibition of human BT549 cells assessed as cell growth at 10 uM incubated for 48 hrs by sulforhodamine B assay; format: functional; conditions: BT-549, 48 h, read-out: Activity; how it was run: as §2
[13] = Growth inhibition of human LOXIMVI cells assessed as cell growth at 10^-5 M incubated for 48 hrs by sulforhodamine B assay; format: functional; conditions: LOX IMVI, read-out: Activity
[14] = Growth inhibition of human HCT116 cells assessed as cell growth at 10^-5 M incubated for 48 hrs by sulforhodamine B assay; format: functional; conditions: HCT-116, 48 h, read-out: Activity
How it was run: (§3)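 Cells seeded at 5,000–40,000/well according to doubling time and preincubated 24 h at 37 °C, 5% CO2. Time-zero plates were TCA-fixed. DMSO concentrate was diluted in medium with 50 µg/ml gentamicin to give five concentrations (10-fold or ½ log steps), then exposed 48 h. Cells were TCA-fixed, stained with 0.4% SRB and read at 515 nm. Percent growth was taken against time-zero and control; GI50, TGI and LC50 derived.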

T47D = assay: Growth inhibition of human T47D cells assessed as cell growth at 10^-6 M incubated for 48 hrs by sulforhodamine B assay; format: functional; conditions: read-out: Activity
[15] = Growth inhibition of human OVCAR5 cells assessed as cell growth at 10^-4 M incubated for 48 hrs by sulforhodamine B assay; format: functional; conditions: OVCAR-5, 48 h, read-out: Activity
[16] = Growth inhibition of human RXF393 cells assessed as cell growth at 10^-4 M incubated for 48 hrs by sulforhodamine B assay; format: functional; conditions: RXF 393, 48 h, read-out: Activity
[17] = Growth inhibition of human HOP92 cells incubated for 48 hrs by sulforhodamine B assay; format: functional; conditions: HOP-92, 48 h; how it was run: as §3
[18] = Growth inhibition of human UACC257 cells assessed as cell growth at 10 uM incubated for 48 hrs by sulforhodamine B assay; format: functional; conditions: UACC-257, 48 h, read-out: Activity
[19] = Growth inhibition of human OVCAR8 cells assessed as cell growth at 10^-4 M incubated for 48 hrs by sulforhodamine B assay; format: functional; conditions: OVCAR-8, 48 h, read-out: Activity
[20] = read-out: LC50 (the source's name)
[21] = read-out: pLC50 (the source's name) (converted)

Chain of Albumin (P02769 whole entry): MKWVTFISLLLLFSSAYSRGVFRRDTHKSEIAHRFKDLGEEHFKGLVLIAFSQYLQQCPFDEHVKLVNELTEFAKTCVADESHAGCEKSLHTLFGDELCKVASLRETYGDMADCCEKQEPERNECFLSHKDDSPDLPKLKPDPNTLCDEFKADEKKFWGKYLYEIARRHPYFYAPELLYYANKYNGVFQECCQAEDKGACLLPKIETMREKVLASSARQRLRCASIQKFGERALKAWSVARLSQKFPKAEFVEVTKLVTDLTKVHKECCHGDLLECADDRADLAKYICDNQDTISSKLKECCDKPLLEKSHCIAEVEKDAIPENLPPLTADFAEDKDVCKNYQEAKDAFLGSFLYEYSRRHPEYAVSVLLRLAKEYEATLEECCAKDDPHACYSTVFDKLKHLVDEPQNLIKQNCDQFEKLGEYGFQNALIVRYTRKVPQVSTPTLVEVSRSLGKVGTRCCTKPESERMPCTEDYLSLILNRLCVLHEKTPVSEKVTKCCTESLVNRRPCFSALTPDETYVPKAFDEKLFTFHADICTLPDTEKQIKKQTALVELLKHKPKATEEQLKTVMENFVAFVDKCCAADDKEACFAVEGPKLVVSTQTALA

`Fc1ccc(-c2nc(Nc3ccc(-c4nc5ccccc5[nH]4)cc3)nc(N3CCOCC3)n2)cc1` showed a growth at 0.01 µM [1] of 98%, a growth at 0.01 µM (HT-29) of 100% and a growth at 10 µM (NCI/ADR-RES) of 34.2%. The growth at 1 µM [2] was 87%, the GI50 [3] was 1.91 µM and the TGI [3] was 4.04 µM. It also gave a CC50 [3] of 7.43 µM, a growth at 10 µM [4] of 39.2% and a GI50 (SK-MEL-28; read-out: GI50) of 1.8 µM. The CC50 (SK-MEL-28; [20]) was over 100 µM, the TGI (SK-MEL-28; read-out: TGI) was 4.28 µM and the GI50 (SK-MEL-28; read-out: pGI50 (converted)) was 1.78 µM. For the same molecule, the CC50 (SK-MEL-28; [21]) was over 100 µM, the TGI (SK-MEL-28; read-out: pTGI (converted)) was 4.27 µM and the growth at 10 µM (CCRF-CEM) was -1.84%. It also gave a growth at 10 µM [5] of 3%, a growth at 0.1 µM [6] of 92% and a growth at 0.01 µM [7] of 99%. It also gave a growth at 100 µM [8] of -16%, a growth at 10 µM [9] of -75.6% and a K (Albumin) of 1 ×10⁵ /M. For the same molecule, the growth at 10 µM (SK-MEL-5) was -87%, the GI50 ([10]; read-out: GI50) was 2.91 µM and the CC50 [10, 20] was over 100 µM. The TGI ([10]; read-out: TGI) was 8.54 µM, the GI50 ([10]; read-out: pGI50 (converted)) was 2.88 µM and the CC50 [10, 21] was over 100 µM. For the same molecule, the TGI ([10]; read-out: pTGI (converted)) was 8.51 µM, the GI50 ([11]; read-out: GI50) was 2.37 µM and the CC50 [11, 20] was over 100 µM. The TGI ([11]; read-out: TGI) was 5.53 µM, the GI50 ([11]; read-out: pGI50 (converted)) was 2.34 µM and the CC50 [11, 21] was over 100 µM. For the same molecule, the TGI ([11]; read-out: pTGI (converted)) was 5.5 µM, the growth at 10 µM [12] was 5.16% and the growth at 10 µM [13] was -73%. It also gave a growth at 10 µM [14] of -84%, a growth at 1 µM (T47D) of 88% and a growth at 100 µM [15] of -31%. For the same molecule, the growth at 100 µM [16] was -35%, the GI50 ([17]; read-out: GI50) was 1.8 µM and the LC50 (concentration killing 50% of starting cells) ([17]; read-out: LC50) was 7.76 µM. The TGI ([17]; read-out: TGI) was 3.74 µM, the GI50 ([17]; read-out: pGI50 (converted)) was 1.82 µM and the LC50 (concentration killing 50% of starting cells) ([17]; read-out: pLC50 (converted)) was 7.76 µM. The TGI ([17]; read-out: pTGI (converted)) was 3.72 µM, the growth at 10 µM [18] was -27.6% and the growth at 100 µM [19] was -44%.
Molecule `c1ccc2[nH]c(-c3ccc(Nc4nc(N5CCCCC5)nc(N5CCOCC5)n4)cc3)nc2c1` has a growth at 0.01 µM [1] of 96%, a growth at 0.01 µM (HT-29) of 105% and a growth at 10 µM (NCI/ADR-RES) of 45.6%. It also gave a growth at 1 µM [2] of 97%, a GI50 [3] of 1.95 µM and a TGI [3] of 4.18 µM. For the same molecule, the CC50 [3] was 11.8 µM, the growth at 10 µM [4] was 45.7% and the GI50 (SK-MEL-28; read-out: GI50) was 1.8 µM. The CC50 (SK-MEL-28; [20]) was 8.97 µM, the TGI (SK-MEL-28; read-out: TGI) was 4.02 µM and the GI50 (SK-MEL-28; read-out: pGI50 (converted)) was 1.82 µM. For the same molecule, the CC50 (SK-MEL-28; [21]) was 8.91 µM, the TGI (SK-MEL-28; read-out: pTGI (converted)) was 3.98 µM and the growth at 10 µM (CCRF-CEM) was 8.74%. It also gave a growth at 10 µM [5] of 22%, a growth at 0.1 µM [6] of 96% and a growth at 0.01 µM [7] of 101%. For the same molecule, the growth at 100 µM [8] was -36%, the growth at 10 µM [9] was -77.1% and the K (Albumin) was 9.7 ×10⁴ /M. For the same molecule, the growth at 10 µM (SK-MEL-5) was -90%, the GI50 ([10]; read-out: GI50) was 3.21 µM and the CC50 [10, 20] was over 100 µM. The TGI ([10]; read-out: TGI) was 9.26 µM, the GI50 ([10]; read-out: pGI50 (converted)) was 3.24 µM and the CC50 [10, 21] was over 100 µM. It also gave a TGI ([10]; read-out: pTGI (converted)) of 9.33 µM, a GI50 ([11]; read-out: GI50) of 2.37 µM and a CC50 [11, 20] of 26.9 µM. For the same molecule, the TGI ([11]; read-out: TGI) was 5.43 µM, the GI50 ([11]; read-out: pGI50 (converted)) was 2.34 µM and the CC50 [11, 21] was 26.9 µM. The TGI ([11]; read-out: pTGI (converted)) was 5.37 µM, the growth at 10 µM [12] was 23.1% and the growth at 10 µM [13] was -72%. For the same molecule, the growth at 10 µM [14] was -67%, the growth at 1 µM (T47D) was 90% and the growth at 100 µM [15] was -18%. The growth at 100 µM [16] was -46%, the GI50 ([17]; read-out: GI50) was 1.99 µM and the LC50 (concentration killing 50% of starting cells) ([17]; read-out: LC50) was 9.34 µM. It also gave a TGI ([17]; read-out: TGI) of 4.32 µM, a GI50 ([17]; read-out: pGI50 (converted)) of 2 µM and an LC50 (concentration killing 50% of starting cells) ([17]; read-out: pLC50 (converted)) of 9.33 µM. The TGI ([17]; read-out: pTGI (converted)) was 4.37 µM, the growth at 10 µM [18] was -19.3% and the growth at 100 µM [19] was -49%.
